Converted amounts (≈) assume the structure as drawn.
What was measured:
Type in all cases: functional
[1] = system: Vesicular stomatitis virus; experiment: Inhibition of Vesicular stomatitis virus induced cytopathicity in BALB/3T3 cells.; conditions: in Mus musculus
How it was run: (§1)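 Vesicular stomatitis virus was inoculated at 100 CCID50 (100× the dose infecting 50% of cells) in each cell type: human embryonic skin-muscle fibroblasts, LR-strain trisomy-21 fibroblasts, HEp-2, CV-1, BS-C-1, Balb/3T3, RK13, human kidney, HeLa and Vero. CPE was read at 1–2 days in every cell type, once complete in untreated infected controls. The MIC is the concentration giving a 50% reduction in cytopathogenicity.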

[2] = system: Vesicular stomatitis virus; experiment: Inhibition of Vesicular stomatitis virus induced cytopathicity in BS-C-1 cells.; how it was run: as §1
[3] = system: Vesicular stomatitis virus; experiment: Inhibition of Vesicular stomatitis virus induced cytopathicity in CV-1 cells.; how it was run: as §1
[4] = system: Vesicular stomatitis virus; experiment: Inhibition of Vesicular stomatitis virus induced cytopathicity in E6SM cells.; how it was run: as §1
[5] = system: HK; experiment: Minimum inhibitory concentration which is required to reduce virus-induced cytopathogenicity by 50% against Vesicular stomatitis virus in human kidney,; how it was run: as §1
[6] = system: Vesicular stomatitis virus; experiment: Inhibition of Vesicular stomatitis virus induced cytopathicity in HEp-2 cells.; how it was run: as §1
[7] = system: Coxsackievirus B4; experiment: Inhibition of Coxsackie B4 virus induced cytopathicity in HeLa cells.; conditions: Enterovirus B
[8] = system: Vesicular stomatitis virus; experiment: Inhibition of Vesicular stomatitis virus induced cytopathicity in HeLa cells.; how it was run: as §1
[9] = system: HeLa; experiment: Cytotoxic concentration against HeLa cells.; conditions: Homo sapiens
How it was run: (§2)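 Uninfected cells were incubated with compound for the same duration as the matching antiviral assay. The minimum cytotoxic concentration is the lowest one causing a microscopically detectable change in normal cell morphology.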

[10] = system: PRK; experiment: Cytotoxic concentration against PRK cells.; conditions: Oryctolagus cuniculus; how it was run: as §2
[11] = system: Human alphaherpesvirus 1; experiment: Inhibition of HSV-1 induced cytopathicity in PRK cells.
[12] = system: Vaccinia virus; experiment: Inhibition of Vaccinia virus induced cytopathicity in PRK cells.; conditions: Orthopoxvirus vaccinia
[13] = system: Vesicular stomatitis virus; experiment: Inhibition of Vesicular stomatitis virus induced cytopathicity in PRK cells.
[14] = species: Oryctolagus cuniculus; experiment: Inhibitory effects on DNA, RNA, and Protein synthesis in rabbit kidney cells was evaluated for incorporation of [4,5-3H]leucine; conditions: read-out: ID50 (the source's name)
[15] = species: Oryctolagus cuniculus; experiment: Inhibitory effects on DNA, RNA, and Protein synthesis in rabbit kidney cells was evaluated for incorporation of [5-3H]-Urd; conditions: read-out: ID50 (the source's name)
[16] = system: Vesicular stomatitis virus; experiment: Inhibition of Vesicular stomatitis virus induced cytopathicity in RK13 cells.; how it was run: as §1
[17] = system: Vesicular stomatitis virus; experiment: Inhibition of Vesicular stomatitis virus induced cytopathicity in T-21 cells.; how it was run: as §1
[18] = system: Vero; experiment: Cytotoxic concentration against Vero cells.; conditions: Chlorocebus sabaeus; how it was run: as §2
[19] = system: Sindbis virus; experiment: Inhibition of Sindbis virus induced cytopathicity in vero cells.
[20] = system: Vesicular stomatitis virus; experiment: Inhibition of Vesicular stomatitis virus induced cytopathicity in Vero cells.; how it was run: as §1
[21] = system: Measles morbillivirus; experiment: Inhibition of Measles virus induced cytopathicity in vero cells.
[22] = system: Human respirovirus 3; experiment: Inhibition of parainfluenza virus-3 induced cytopathicity in vero cells.
[23] = system: Mammalian orthoreovirus 1; experiment: Inhibition of Reo virus-1 induced cytopathicity in vero cells.
[24] = system: Poliovirus 1; experiment: Inhibition of polio virus 1 induced cytopathicity in HeLa cells.; conditions: Enterovirus C
[25] = species: Oryctolagus cuniculus; experiment: Inhibitory effects on DNA, RNA, and Protein synthesis in rabbit kidney cells was evaluated for incorporation of [methyl-3H]dThd]; conditions: read-out: ID50 (the source's name)

SMILES	MIC [1] [µg/mL]	MIC [2] [µg/mL]	MIC [3] [µg/mL]	MIC [4] [µg/mL]	MIC [5] [µg/mL]	MIC [6] [µg/mL]	MIC [7] [µg/mL]	MIC [8] [µg/mL]	MCC [9] [µg/mL]	MCC [10] [µg/mL]	MIC [11] [µg/mL]	MIC [12] [µg/mL]	MIC [13] [µg/mL]	MIC [16] [µg/mL]	MIC [17] [µg/mL]	MCC [18] [µg/mL]	MIC [19] [µg/mL]	MIC [20] [µg/mL]	MIC [21] [µg/mL]	MIC [22] [µg/mL]	other results
CCCCOC(=O)C(O)Cn1cnc2c(N)ncnc21 (stereo not drawn)	200 (≈ 716 µM)	150 (≈ 537 µM)	300 (≈ 1070 µM)	7 (≈ 25.1 µM)	50 (≈ 179 µM)	2 (≈ 7.16 µM)	> 400	15 (≈ 53.7 µM)	400	200	> 200	3 (≈ 10.7 µM)	3 (≈ 10.7 µM)	100 (≈ 358 µM)	2 (≈ 7.16 µM)	200	150 (≈ 537 µM)	30 (≈ 107 µM)	25 (≈ 89.5 µM)	70 (≈ 251 µM)	IC50 [14]: > 381 µg/mL; IC50 [15]: 102 µg/mL (≈ 365 µM); MIC [23]: 150 µg/mL (≈ 537 µM); MIC [24]: > 400 µg/mL; IC50 [25]: > 253 µg/mL
Nc1ncnc2c1ncn2CC(O)C(=O)OC1CCCCC1 (stereo not drawn)	70 (≈ 229 µM)	40 (≈ 131 µM)	> 200	7 (≈ 22.9 µM)	> 200	2 (≈ 6.55 µM)	> 100	30 (≈ 98.3 µM)	100	100	100 (≈ 328 µM)	3 (≈ 9.83 µM)	1 (≈ 3.28 µM)	70 (≈ 229 µM)	1 (≈ 3.28 µM)	100	> 100	> 100	15 (≈ 49.1 µM)	> 40	MIC [23]: 7 µg/mL (≈ 22.9 µM); MIC [24]: > 100 µg/mL
COCCOC(=O)C(O)Cn1cnc2c(N)ncnc21 (stereo not drawn)	> 400	> 400	> 400	7 (≈ 24.9 µM)	> 400	7 (≈ 24.9 µM)	> 400	20 (≈ 71.1 µM)	> 400	> 400	> 400	30 (≈ 107 µM)	7 (≈ 24.9 µM)	70 (≈ 249 µM)	15 (≈ 53.3 µM)	> 400	> 400	300 (≈ 1070 µM)	400 (≈ 1420 µM)	300 (≈ 1070 µM)	MIC [23]: 70 µg/mL (≈ 249 µM); MIC [24]: > 400 µg/mL
CCC(C)OC(=O)C(O)Cn1cnc2c(N)ncnc21 (stereo not drawn)	> 400	> 400	> 400	1 (≈ 3.58 µM)	> 400	7 (≈ 25.1 µM)	> 400	30 (≈ 107 µM)	> 400	> 400	> 400	3 (≈ 10.7 µM)	1 (≈ 3.58 µM)	15 (≈ 53.7 µM)	1 (≈ 3.58 µM)	> 400	300 (≈ 1070 µM)	150 (≈ 537 µM)	40 (≈ 143 µM)	200 (≈ 716 µM)	MIC [23]: 70 µg/mL (≈ 251 µM); MIC [24]: > 400 µg/mL
CC(C)CCOC(=O)C(O)Cn1cnc2c(N)ncnc21 (stereo not drawn)	200 (≈ 682 µM)	70 (≈ 239 µM)	200 (≈ 682 µM)	2 (≈ 6.82 µM)	10 (≈ 34.1 µM)	1 (≈ 3.41 µM)	> 400	3 (≈ 10.2 µM)	400	400	> 400	10 (≈ 34.1 µM)	3 (≈ 10.2 µM)	100 (≈ 341 µM)	1 (≈ 3.41 µM)	400	200 (≈ 682 µM)	15 (≈ 51.1 µM)	12 (≈ 40.9 µM)	> 200	IC50 [14]: 228 µg/mL (≈ 777 µM); IC50 [15]: 29 µg/mL (≈ 98.9 µM); MIC [23]: 30 µg/mL (≈ 102 µM); MIC [24]: > 400 µg/mL; IC50 [25]: 114 µg/mL (≈ 389 µM)
CC(C)COC(=O)C(O)Cn1cnc2c(N)ncnc21 (stereo not drawn)	300 (≈ 1070 µM)	100 (≈ 358 µM)	200 (≈ 716 µM)	5 (≈ 17.9 µM)	20 (≈ 71.6 µM)	1 (≈ 3.58 µM)	> 400	10 (≈ 35.8 µM)	> 400	> 400	> 400	3 (≈ 10.7 µM)	1 (≈ 3.58 µM)	30 (≈ 107 µM)	1 (≈ 3.58 µM)	> 400	> 400	30 (≈ 107 µM)	40 (≈ 143 µM)	20 (≈ 71.6 µM)	IC50 [14]: > 277 µg/mL; IC50 [15]: 34 µg/mL (≈ 122 µM); MIC [23]: 150 µg/mL (≈ 537 µM); MIC [24]: > 400 µg/mL; IC50 [25]: 242 µg/mL (≈ 866 µM)
CC(C)(C)OC(=O)C(O)Cn1cnc2c(N)ncnc21 (stereo not drawn)	> 400	> 400	> 400	150 (≈ 537 µM)	> 400	40 (≈ 143 µM)	> 400	150 (≈ 537 µM)	> 400	> 400	> 400	150 (≈ 537 µM)	150 (≈ 537 µM)	30 (≈ 107 µM)	15 (≈ 53.7 µM)	> 400	> 400	> 400	150 (≈ 537 µM)	150 (≈ 537 µM)	MIC [23]: 150 µg/mL (≈ 537 µM); MIC [24]: > 400 µg/mL

— ChEMBL document CHEMBL1123109, “Alkyl esters of 3-adenin-9-yl-2-hydroxypropanoic acid: a new class of broad-spectrum antiviral agents” (1985)
